What is called IC50 is the concentration that inhibits the measured activity by half. A high value points to lower potency. A word on the ED50: it is the midpoint of the dose-response relation.

Molecules are shown by their SMILES. Some results are limits rather than exact numbers.

Data on 36 molecules can be found in ChEMBL document CHEMBL1125896, “2-(oxadiazolyl)- and 2-(thiazolyl)imidazo[1,2-a]pyrimidines as agonists and inverse agonists at benzodiazepine receptors” (J Med Chem, 1991).

For test [1], the target named is GABA-A receptor; anion channel. Nature of the test: Binding affinity towards benzodiazepine receptor by the displacement of [3H]flunitrazepam from rat brain preparations. (In general: Loss of bound radioactivity is the signal in a displacement assay; it reports binding, not function.)
In test [2] the test system is Rattus norvegicus. Nature of the test: Compound was tested for the minimum effective dose (MED) on oral administration; value ranges from 10-50 mg/Kg. Conditions: read-out: MED. It is filed as functional. The essentials:
(§1)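 Food-motivated conflict test in trained Lister rats: five alternating 4-min FI30 unpunished and five 3-min FR5 punished components. Dosing po 30 min before testing, first at 50 mg/kg in four rats, then at decreasing doses (20, 10, 5, 2, 1 mg/kg) if active. MED is the dose giving a significant rise in punished responding (Mann-Whitney U).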

Test [3] concerns Rattus norvegicus. Nature of the test: Minimum effective dose on oral administration. In kind it is functional. Conditions: read-out: MED. The method in brief: as §1
Test [4] concerns Rattus norvegicus. The test can be described thus: Compound was tested for conflict antagonism of chlordiazepoxide (CDZP) at 10 mg/kg orally. In kind it is functional. The conditions noted are these: po, read-out: MED. The method in brief: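 Food-motivated conflict test in trained Lister rats: test compound given po with 10 mg/kg po chlordiazepoxide. Effect compared with chlordiazepoxide alone in the same rats in separate assays. Schedule of five alternating 4-min FI30 unpunished and five 3-min FR5 punished components.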

The species named for test [5] is Mus musculus. The test can be described thus: Dose of leptazol-inducing tonic seizures in CD-1 mice was determined and represented as ED50. In kind it is functional.
The species entered for test [6] is Mus musculus. Nature of the test: Sedative/muscle relaxant effects in male CD-1 mice was assessed with a Ugo Basile rotating drum and the dose causing 50% decrease in time (ED50) was evaluated. In kind it is functional. The essentials:
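Rotating drum of 3 cm diameter at 16 rev/min; time on drum recorded 1 h after dosing. Mean for groups of 10 mice expressed as percentage of control group mean.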

The species entered for test [7] is Mus musculus. Nature of the test: The dose of leptazol-inducing tonic seizures in CD-1 mice was determined and represented as ED50. In kind it is functional.
The test system of test [8] is Rattus norvegicus. The test can be described thus: Compound was tested for the minimum effective dose (MED) on oral administration; value ranges from 1-2 mg/Kg. It is filed as functional. The conditions noted are these: read-out: MED. The essentials:
as §1

The species entered for test [9] is Mus musculus. The test can be described thus: Sedative/muscle relaxant effects in male CD-1 mice was assessed with a Ugo Basile rotating drum and the dose causing 50% decrease in time (ED50) was calculated. In kind it is functional. The method in brief:
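Male CD-1 mice, groups of 10, were placed on a rotating drum (3 cm diameter, 16 rev/min) 1 h after dosing and their time on the drum was recorded. The group mean was expressed as a percentage of the control group mean. The dose giving a 50% decrease came from best-fit lines through at least three dose-effect points, with 95% confidence limits by Litchfield and Wilcoxon.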

The test system of test [10] is Mus musculus. Nature of the test: Intraperitoneal dose of leptazol-inducing tonic seizures in CD-1 mice was determined and represented as ED50. In kind it is functional. The conditions noted are these: ip.
In test [11] the test system is Rattus norvegicus. Nature of the test: Compound was tested for the minimum effective dose (MED) on oral administration; value ranges from 2-5 mg/Kg. It is filed as functional. The conditions noted are these: read-out: MED. The essentials: as §1

`CCc1c(OC)nc2nc(-c3nnc(C(F)(F)F)o3)cn2c1C` displayed an IC50 in test [1] greater than 10000 nM. Further, in the test with Rattus norvegicus [2], the minimal effective dose stood at 10 mg/kg.

Consider `C=CCc1c(OC)nc2nc(-c3nnc(C)o3)cn2c1C`, for which, in test [1], the IC50 is 2500 nM. Also, the minimal effective dose in the test with Rattus norvegicus [3] is 10 mg/kg.

`CCc1c(OC)nc2nc(-c3nccs3)cn2c1C`: the IC50 in test [1] turned out to be 200 nM. Moreover, the minimal effective dose in the test with Rattus norvegicus [4] amounted to 10 mg/kg.

As for `CCc1c(SC)nc2nc(-c3nc(C)cs3)cn2c1C`, in test [1], the IC50 came to 80 nM. The minimal effective dose is 50 mg/kg in the test with Rattus norvegicus [4] and greater than 50 mg/kg in the test on Rattus norvegicus [3].

Turning to `CCCc1c(OC)nc2nc(-c3nnc(C)o3)cn2c1C`, the IC50 in [1] stood at 7900 nM. Besides, the minimal effective dose in the test with Rattus norvegicus [3] came out at 10 mg/kg.

The molecule `CCc1c(OC)nc2nc(-c3nnco3)cn2c1C` gave an IC50 in test [1] of 10000 nM. Further, the minimal effective dose with Rattus norvegicus [3] is greater than 50 mg/kg.

The molecule `C=CCc1c(OC)nc2nc(-c3nc(C)cs3)cn2c1C` returned an IC50 in test [1] of 100 nM. Further, the minimal effective dose with Rattus norvegicus [4] and in the test on Rattus norvegicus [3] was greater than 50 mg/kg throughout.

`CCc1c(OC)nc2nc(-c3nnc(-c4ccccc4)o3)cn2c1C` came in with an IC50 in test [1] greater than 10000 nM. The minimal effective dose in the test on Rattus norvegicus [3] was greater than 50 mg/kg.

For `C=CCc1c(OC)nc2nc(-c3noc(C)n3)cn2c1C`, the IC50 in test [1] worked out at 560 nM. In addition, the minimal effective dose in the test on Rattus norvegicus [3] was found to be 10 mg/kg.

In turn, `COc1nc2nc(-c3noc(C)n3)cn2c2c1CCCC2` [TANIPLON] came in with an IC50 in test [1] of 560 nM. In addition, the ED50 in the test listed under Mus musculus [5] was 55 mg/kg; in the test filed under Mus musculus [6] it was greater than 100 mg/kg. The minimal effective dose in the test with Rattus norvegicus [3] is 5 mg/kg.

Regarding `CCOC(=O)c1csc(-c2cn3c(C)c(CC)c(OC)nc3n2)n1`, the IC50 in [1] was 2800 nM. The minimal effective dose with Rattus norvegicus [3] was greater than 50 mg/kg.

The molecule `CCCc1nnc(-c2cn3c(C)c(CC)c(OC)nc3n2)o1` had an IC50 in test [1] greater than 10000 nM. For the same molecule, in the test on Rattus norvegicus [3], the minimal effective dose stood at 50 mg/kg.

Molecule `CCc1c(OC)nc2nc(-c3cc(C)[nH]n3)cn2c1C` gave an IC50 in test [1] of 5000 nM. Besides, the minimal effective dose with Rattus norvegicus [3] was greater than 50 mg/kg.

In the case of `CCc1c(OC)nc2nc(-c3noc(C(F)(F)F)n3)cn2c1C`, the ED50 in the test listed under Mus musculus [7] is 70 mg/kg; in the test listed under Mus musculus [6], greater than 200 mg/kg. Further, in the test on Rattus norvegicus [8], the minimal effective dose came out at 1 mg/kg.

Regarding `CCc1c(OC)nc2nc(-c3noc(C)n3)c(Br)n2c1C`, the IC50 in test [1] was 10000 nM. For the same molecule, the minimal effective dose in the test with Rattus norvegicus [3] stood at 10 mg/kg.

Regarding `CNC1=Nc2ccc(Cl)cc2C(c2ccccc2)=[N+]([O-])C1` [CHLORDIAZEPOXIDE], the results for the ED50 in the test listed under Mus musculus [7] and in the test filed under Mus musculus [9] were 1.9 mg/kg and 6.8 mg/kg, respectively. In addition, the minimal effective dose with Rattus norvegicus [3] came to 2 mg/kg.

On to `CCc1c(OC)nc2nc(-c3nc(C)cs3)cn2c1C`, for which the IC50 in test [1] is 112 nM. Further, the ED50 in the test with Mus musculus [10] stood at 1.7 mg/kg. Further, the minimal effective dose with Rattus norvegicus [4] was 10 mg/kg; with Rattus norvegicus [3], greater than 50 mg/kg.

With `CCCc1c(OC)nc2nc(-c3noc(C)n3)cn2c1C`, in [1], the IC50 turned out to be 1600 nM. The ED50 in the test filed under Mus musculus [5] is 13 mg/kg; in the test listed under Mus musculus [6], 16.5 mg/kg. In addition, the minimal effective dose in the test on Rattus norvegicus [3] is 5 mg/kg.

The molecule `CCc1c(OC)nc2nc(-c3nc(C)c(C)s3)cn2c1C` showed an IC50 in test [1] of 2500 nM. The minimal effective dose in the test on Rattus norvegicus [4] and in the test with Rattus norvegicus [3] was greater than 50 mg/kg in each case.

Consider `COc1nc2nc(-c3nnc(C)o3)cn2c2c1CCCC2`, for which, in [1], the IC50 is 3200 nM. In addition, in the test with Rattus norvegicus [3], the minimal effective dose was greater than 50 mg/kg.

As to `CCc1c(OC)nc2nc(-c3nnc(C)s3)cn2c1C`, the IC50 in [1] was greater than 10000 nM. In the test with Rattus norvegicus [11], the minimal effective dose was 2 mg/kg.

In test [1], `CCc1c(OC)nc2nc(-c3n[nH]c(C)n3)cn2c1C` gave an IC50 greater than 10000 nM. In the test with Rattus norvegicus [3], the minimal effective dose was greater than 50 mg/kg.

The molecule `COc1nc2nc(-c3nc(C)cs3)cn2c2c1CCCC2` gave an IC50 in test [1] of 22 nM. Besides, the minimal effective dose in the test with Rattus norvegicus [4] and in the test on Rattus norvegicus [3] was greater than 50 mg/kg each time.

Take `CCCc1c(OC)nc2nc(-c3nc(C)cs3)cn2c1C`: the IC50 in test [1] is 100 nM. Besides, the values for the minimal effective dose in the test on Rattus norvegicus [4] and in the test on Rattus norvegicus [3] were 50 mg/kg and greater than 50 mg/kg, respectively.

Molecule `CCc1c(OC)nc2nc(-c3nc(C(F)(F)F)cs3)cn2c1C` gave an IC50 in test [1] of 2000 nM. Moreover, the minimal effective dose in the test with Rattus norvegicus [4] and with Rattus norvegicus [3] was greater than 50 mg/kg in each case.

For `CCc1c(OC)nc2nc(-c3nnc(C)o3)cn2c1C`, the ED50 is 20 mg/kg in the test listed under Mus musculus [5] and greater than 200 mg/kg in the test filed under Mus musculus [6]. Further, the minimal effective dose in the test on Rattus norvegicus [3] was 2 mg/kg.

Consider `CCc1c(OC)nc2nc(-c3cc(C)no3)cn2c1C`, for which the half-inhibitory concentration (IC50) in test [1] is 4500 nM. Moreover, the minimal effective dose with Rattus norvegicus [3] amounted to 50 mg/kg.

In [1], `CCc1c(OC)nc2nc(-c3noc(C)n3)cn2c1C` [FASIPLON] registered an IC50 of 500 nM. Besides, the ED50 in the test filed under Mus musculus [5] was 7.4 mg/kg; in the test listed under Mus musculus [6], 17 mg/kg. Further, in the test on Rattus norvegicus [11], the minimal effective dose amounted to 2 mg/kg.

`CCc1c(OC)nc2nc(-c3nc(C)no3)cn2c1C`: the IC50 in test [1] was 630 nM. For the same molecule, the figures for the ED50 in the test filed under Mus musculus [5] and in the test listed under Mus musculus [6] were 14 mg/kg and greater than 100 mg/kg, respectively. For the same molecule, the minimal effective dose with Rattus norvegicus [3] turned out to be 5 mg/kg.

The molecule `CCc1csc(-c2cn3c(C)c(CC)c(OC)nc3n2)n1` registered an IC50 in test [1] of 220 nM. Besides, the minimal effective dose in the test on Rattus norvegicus [4] and in the test on Rattus norvegicus [3] was 50 mg/kg each time.

In turn, `CCc1nnc(-c2cn3c(C)c(CC)c(OC)nc3n2)o1` had an IC50 in [1] greater than 10000 nM. The minimal effective dose with Rattus norvegicus [3] is 50 mg/kg.

The molecule `CCc1c(SC)nc2nc(-c3nnc(C)o3)cn2c1C` came in with an IC50 in test [1] of 320 nM. Moreover, in the test with Rattus norvegicus [3], the minimal effective dose is 5 mg/kg.

`CCc1c(SC)nc2nc(-c3noc(C)n3)cn2c1C` yielded an IC50 in [1] of 160 nM. For the same molecule, the minimal effective dose in the test on Rattus norvegicus [3] was determined as 2 mg/kg.

`CCc1c(OC)nc2nc(-c3cnco3)cn2c1C`: in test [1], the half-maximal inhibitory concentration (IC50) was determined as 2500 nM. Further, the minimal effective dose in the test on Rattus norvegicus [3] is greater than 50 mg/kg.

Turning to `CCc1c(OC)nc2nc(-c3noc(C)n3)c(Cl)n2c1C`, the IC50 in test [1] was 10000 nM. In addition, the minimal effective dose in the test with Rattus norvegicus [3] was found to be 10 mg/kg.

`C/C=C/c1c(OC)nc2nc(-c3nnc(C)o3)cn2c1C` came in with an IC50 in test [1] greater than 10000 nM. Besides, the minimal effective dose with Rattus norvegicus [3] is greater than 50 mg/kg.
